Results from ChEMBL document CHEMBL3865824, “New (E)-1-alkyl-1H-benzo[d]imidazol-2-yl)methylene)indolin-2-ones: Synthesis, in vitro cytotoxicity evaluation and apoptosis inducing studies” (Eur J Med Chem, 2016).
Activity calls are given as the source filed them. The calls are words filed in the database; no cut-off is given here.

Key:
[1] = Selectivity ratio of IC50 for human MCF10A cells to IC50 for human MDA-MB-231 cells; assay type: ADME, cell-based, MCF-10A; details: MCF10A cells versus MDA-MB-231 cells, read-out: Ratio IC50
[2] = Cell cycle arrest in human MDA-MB-231 cells assessed as accumulation at G2/M phase at 4 uM after 24 hrs by propidium iodide staining based FACS analysis (reference value: 26 %); assay type: functional
Outline: (§1)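 MDA-MB-231 at 1×10^6 cells/well treated with 1, 2 or 4 µM for 24 h, with a DMSO control. Cells harvested by trypsin, washed with PBS and fixed in 70% ethanol for 30 min at 4 °C. Stained 15 min at room temperature in the dark with PI buffer containing Triton X and DNase-free RNase A. Analysed by flow cytometry; G0/G1, S and G2/M fractions quantified.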

[3] = Cell cycle arrest in human MDA-MB-231 cells assessed as accumulation at G0/G1 phase at 4 uM after 24 hrs by propidium iodide staining based FACS analysis (reference value: 50.4 %); assay type: functional; outline: as §1
MDA-MB-231 [4] = assay: Induction of apoptosis in human MDA-MB-231 cells assessed as destructive fragmentation of chromatin at 4 uM after 24 hrs by AO/EB-dual staining based fluorescent microscopic analysis; assay type: functional, cell-based
Outline: (§2)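 MDA-MB-231 plated at 1×10^6 cells/mL and treated at 1, 2 or 4 µM, with a DMSO control. Incubation time is given as 48 h in the methods and 24 h in the figure legend. AO and EB added at 10 µg/mL each. Cells viewed within 10 min by fluorescence microscopy (excitation 488 nm, emission 550 nm) at 200×.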

MDA-MB-231 [5] = assay: Induction of apoptosis in human MDA-MB-231 cells assessed as cell membrane blebbing at 1 uM after 24 hrs by AO/EB-dual staining based fluorescent microscopic analysis; assay type: functional; outline: as §2
[6] = Cytotoxicity against human A549 cells assessed as growth inhibition at 50 uM after 48 hrs by MTT assay relative to control; assay type: functional; details: A549, 48 h, read-out: GI
Outline: (§3)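 Cells grown in DMEM or MEM with 10% FBS at 37 °C, 5% CO2. Seeded at 1×10^4 cells/well, incubated 48 h, then exposed to compound for 48 h with vehicle control. MTT (5 mg/mL stock) added for 4 h; formazan dissolved in DMSO, absorbance read at 570 nm. Preliminary screen at 50 µM. Compounds giving >50% inhibition were tested for dose-response curves; IC50 derived by linear regression of % inhibition versus concentration. Mean of three independent experiments in triplicate.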

[7] = Selectivity ratio of IC50 for human MCF10A cells to IC50 for […] cells; assay type: ADME, cell-based, MCF-10A; details: MCF10A cells versus 4TI cells, read-out: Ratio IC50
[8] = Cell cycle arrest in human MDA-MB-231 cells assessed as accumulation at G0/G1 phase at 2 uM after 24 hrs by propidium iodide staining based FACS analysis (reference value: 50.4 %); assay type: functional; outline: as §1
MDA-MB-231 [9] = assay: Antimigratory activity against human MDA-MB-231 cells assessed inhibition of cell migration towards wound area at 2 to 4 uM up to 24 hrs by phase contrast microscopic analysis; assay type: functional, cell-based
Outline: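 MDA-MB-231 seeded at 5×10^5 cells/well and grown 24 h to a confluent monolayer. Monolayer scratched with a 200 µL pipette tip and washed twice with PBS to remove non-adherent cells. Medium with compound at 1, 2 or 4 µM added. Wound closure photographed by phase contrast microscopy at 0 and 24 h after treatment.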

MDA-MB-231 [10] = assay: Induction of apoptosis in human MDA-MB-231 cells assessed as viable cells at 4 uM after 24 hrs by Annexin V-FITC/propidium iodide-staining based FACS analysis (reference value: 89.5 %); assay type: functional; details: MDA-MB-231, 24 h, read-out: Activity
MDA-MB-231 [11] = assay: Induction of apoptosis in human MDA-MB-231 cells assessed as formation of condensed nuclei at 1 to 4 uM after 24 hrs by DAPI dye-based fluorescent microscopic analysis; assay type: functional, cell-based
Outline: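 MDA-MB-231 grown at 1×10^6 cells/well in 6-well plates and treated at 1.0, 2.0 or 4.0 µM for 24 h, with untreated controls. Cells washed twice with PBS, fixed in 4% paraformaldehyde and stained with 10 µg/mL DAPI. Nuclei examined by fluorescence microscopy (excitation 359 nm, emission 461 nm) at 200×.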

[12] = Cell cycle arrest in human MDA-MB-231 cells assessed as after 24 hrs by propidium iodide staining based FACS analysis
[13] = Cytotoxicity against human BT549 cells assessed as growth inhibition at 50 uM after 48 hrs by MTT assay relative to control; assay type: functional; details: BT-549, 48 h, read-out: GI; outline: as §3
[14] = Cytotoxicity against human MCF10A cells assessed as reduction in cell viability after 48 hrs by MTT assay; assay type: toxicity, cell-based, MCF-10A; outline: as §3
MDA-MB-231 [15] = assay: Induction of apoptosis in human MDA-MB-231 cells assessed as late apoptotic cells at 1 uM after 24 hrs by Annexin V-FITC/propidium iodide-staining based FACS analysis (reference value: 3.6 %); assay type: functional
MDA-MB-231 [16] = assay: Induction of apoptosis in human MDA-MB-231 cells assessed as increase in caspase-3 expression after 24 hrs by Western blot analysis; assay type: functional, cell-based
Outline: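 MDA-MB-231 treated at 1, 2 or 4 µM for 24 h. Whole-cell extracts prepared in RIPA buffer. Blots probed with rabbit anti-caspase-3, anti-Bcl2 and anti-β-actin (1:1000) and anti-Bax (1:500), then HRP secondaries and ECL detection. Membranes stripped and reprobed. Bands quantified by densitometry as fold change versus control. Mean ± SEM, n=3.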

MDA-MB-231 [17] = assay: Induction of apoptosis in human MDA-MB-231 cells assessed as early apoptotic cells at 4 uM after 24 hrs by Annexin V-FITC/propidium iodide-staining based FACS analysis (reference value: 4.1 %); assay type: functional
MDA-MB-231 [18] = assay: Inhibition of F-actin polymerization in human MDA-MB-231 cells assessed as disruption of stress fibres at 1 to 4 uM after 12 hrs by rhodamine-phalloidin/hoechst […]-dual staining based confocal microscopic analysis; assay type: cell-based
Outline: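 MDA-MB-231 cells (1×10^6/well) were grown on coverslips for 24 h, then exposed 12 h to 1, 2 and 4 μM. After a PBS wash and fixation in 4% paraformaldehyde, F-actin was stained with rhodamine-phalloidin and nuclei with Hoechst […]. Slides were mounted in anti-fade reagent and imaged by confocal microscopy (20× objective).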

MDA-MB-231 [19] = assay: Induction of apoptosis in human MDA-MB-231 cells assessed as late apoptotic cells after 24 hrs by Annexin V-FITC/propidium iodide-staining based FACS analysis; assay type: functional, cell-based
[20] = Cell cycle arrest in human MDA-MB-231 cells assessed as accumulation at S phase at 4 uM after 24 hrs by propidium iodide staining based FACS analysis (reference value: 24.6 %); assay type: functional; outline: as §1
[21] = Cytotoxicity against human MDA-MB-231 cells assessed as reduction in cell viability after 48 hrs by MTT assay; assay type: functional, cell-based; details: MDA-MB-231, 48 h; outline: as §3
[22] = Cell cycle arrest in human MDA-MB-231 cells assessed as accumulation at G2/M phase after 24 hrs by propidium iodide staining based FACS analysis; assay type: functional; details: in the assay text read “G0/G1” for “G2/M”; outline: as §1

CC(C)n1c(/C=C2/C(=O)Nc3ccc(Br)cc32)nc2ccccc21
selectivity ratio [1]: 17 | Activity [2]: 14.8% | Activity [3]: 74.7% | Activity (MDA-MB-231 [4]): Active | Activity (MDA-MB-231 [5]): Active | inhibition of growth at 50 µM [6]: > 50% | selectivity ratio [7]: 9.5 | Activity [8]: 64.3% | inhibition (MDA-MB-231 [9]): Active | viability at 4 µM (MDA-MB-231 [10]): 65.3% | Activity (MDA-MB-231 [11]): Active | Activity [12]: Dose-dependent effect | inhibition of growth at 50 µM [13]: > 50% | IC50 at 48 h [14]: 56.9 µM | Activity (MDA-MB-231 [15]): 4.7% | Activity (MDA-MB-231 [16]): Dose-dependent effect | Activity (MDA-MB-231 [17]): 23.4% | inhibition (MDA-MB-231 [18]): Active | Activity (MDA-MB-231 [19]): Dose-dependent effect | Activity [20]: 11.3% | IC50 [21]: 3.26 µM | Activity [22]: Dose-dependent effect
